Assay results: ChEMBL document CHEMBL1143019, “Hybrid molecules of estrone: new compounds with potential antibacterial, antifungal, and antiproliferative activities” (2007)
≈ marks a conversion by molar mass, not a printed value.

Key:
Aspergillus fumigatus [1] = test: Antifungal activity against Aspergillus fumigatus 231 after 48 hrs; type: functional
Procedure, shortened: (§1)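 Modified NCCLS M27-A broth microdilution with clinical isolates subcultured on Sabouraud dextrose agar. Suspensions diluted 1:50 in RPMI 1640 to give a final inoculum of 0.5–2.5×10³ CFU/mL for yeasts or 0.5–5×10⁴ CFU/mL for molds. The RPMI had L-glutamine, no bicarbonate, and 0.165 M MOPS to pH 7.0. Twofold dilutions from 250 to 0.49. Plates held at 35 °C, humid, without agitation. MIC is the lowest concentration giving ≥80% inhibition versus drug-free control, read at 24 and 48 h.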

Trichosporon beigelii [2] = test: Antifungal activity against Trichosporon beigelii 1188 after 48 hrs; type: functional; procedure, shortened: as §1
Candida tropicalis [3] = test: Antifungal activity against Candida tropicalis 156 after 48 hrs; type: functional; procedure, shortened: as §1
Lichtheimia corymbifera [4] = test: Antifungal activity against Absidia corymbifera 272 after 24 hrs; type: functional; procedure, shortened: as §1
HeLa = test: Cytotoxicity against human HeLa cells after 72 hrs; type: functional; settings: for CC50: Homo sapiens, HeLa, 72 h
Procedure, shortened: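 About 10,000 cells per well in RPMI 1640 were preincubated 48 h without compound. The 10 test concentrations were then applied onto the monolayers and incubated 72 h at 37 °C in humidified 5% CO₂. Monolayers fixed with glutaraldehyde, stained with 0.05% methylene blue, and eluted with 0.33 N HCl; optical density measured at 630 nm.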

K562 = test: Antiproliferative activity against human K562 cells after 72 hrs; type: functional; settings: K562, 72 h
Procedure, shortened: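 About 10,000 suspension cells per well in RPMI 1640 with 10% heat-inactivated FBS and penicillin/streptomycin, without HEPES. Exposed to 10 concentrations for 72 h at 37 °C in humidified 5% CO₂. Wells diluted 1:50 in CASYTON and counted electronically, each result the mean of three successive counts. GI50 is where the concentration–response curve crosses 50% of control cell count.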

Candida albicans [5] = test: Antifungal activity against Candida albicans ATCC 44859 after 48 hrs; type: functional; settings: ATCC 44859, 48 h; procedure, shortened: as §1
Candida albicans [6] = test: Antifungal activity against Candida albicans ATCC 44859 after 24 hrs; type: functional; settings: ATCC 44859, 24 h; procedure, shortened: as §1
Mycobacterium kansasii [7] = test: Antimicrobial activity against Mycobacterium kansasii My 235/80 after 21 days; type: functional; settings: 504 h
Procedure, shortened: (§2)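 Run in Šula semisynthetic liquid medium containing bovine serum. Compounds added as DMSO solutions at final concentrations of […]. Each strain was also inoculated onto Löwenstein–Jensen medium to control inoculum sterility and growth.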

Pichia kudriavzevii [8] = test: Antifungal activity against Candida krusei E28 after 48 hrs; type: functional; procedure, shortened: as §1
Candida tropicalis [9] = test: Antifungal activity against Candida tropicalis 156 after 24 hrs; type: functional; procedure, shortened: as §1
Trichosporon beigelii [10] = test: Antifungal activity against Trichosporon beigelii 1188 after 24 hrs; type: functional; procedure, shortened: as §1
[11] = test system: Mycobacterium tuberculosis; test: Antimicrobial activity against Mycobacterium tuberculosis My 331/88 after 14 days; type: functional; settings: 336 h
L929 = test: Antiproliferative activity against mouse L929 cells after 72 hrs; type: functional; settings: L929, 72 h
Procedure, shortened: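 About 10,000 adherent cells per well in RPMI 1640 with 10% heat-inactivated FBS and penicillin/streptomycin, without HEPES. Exposed to 10 concentrations for 72 h at 37 °C in humidified 5% CO₂. Monolayers fixed with glutaraldehyde, stained 15 min with 0.05% methylene blue, and eluted with 0.33 N HCl; OD read at 630 nm. GI50 derived from dose–response curves relative to control.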

Mycobacterium kansasii [12] = test: Antimicrobial activity against Mycobacterium kansasii My 235/80 after 7 days; type: functional; settings: 168 h; procedure, shortened: as §2
Trichophyton benhamiae [13] = test: Antifungal activity against Trichophyton mentagrophytes 445 after 120 hrs; type: functional, Arthroderma benhamiae
Procedure, shortened: (§3)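 Same modified M27-A microdilution with the mold inoculum of 0.5–5×10⁴ CFU/mL. Medium was RPMI 1640 with L-glutamine, no bicarbonate, and 0.165 M MOPS at pH 7.0. Twofold dilutions from 250 to 0.49. Incubated at 35 °C in a humid atmosphere.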

Nakaseomyces glabratus [14] = test: Antifungal activity against Candida glabrata 20/I after 24 hrs; type: functional; procedure, shortened: as §1
Mycobacterium kansasii [15] = test: Antimicrobial activity against Mycobacterium kansasii My 6509/96 after 14 days; type: functional; settings: 336 h; procedure, shortened: as §2
Pichia kudriavzevii [16] = test: Antifungal activity against Candida krusei E28 after 24 hrs; type: functional; procedure, shortened: as §1
Lichtheimia corymbifera [17] = test: Antifungal activity against Absidia corymbifera 272 after 48 hrs; type: functional; procedure, shortened: as §1
Nakaseomyces glabratus [18] = test: Antifungal activity against Candida glabrata 20/I after 48 hrs; type: functional; procedure, shortened: as §1
Mycobacterium kansasii [19] = test: Antimicrobial activity against Mycobacterium kansasii My 6509/96 after 7 days; type: functional; settings: 168 h; procedure, shortened: as §2
Trichophyton benhamiae [20] = test: Antifungal activity against Trichophyton mentagrophytes 445 after 72 hrs; type: functional, Arthroderma benhamiae; procedure, shortened: as §3
Aspergillus fumigatus [21] = test: Antifungal activity against Aspergillus fumigatus 231 after 24 hrs; type: functional; procedure, shortened: as §1
Mycobacterium kansasii [22] = test: Antimicrobial activity against Mycobacterium kansasii My 6509/96 after 21 days; type: functional; settings: 504 h; procedure, shortened: as §2
[23] = test system: Mycobacterium tuberculosis; test: Antimicrobial activity against Mycobacterium tuberculosis My 331/88 after 21 days; type: functional; settings: 504 h
Mycobacterium kansasii [24] = test: Antimicrobial activity against Mycobacterium kansasii My 235/80 after 14 days; type: functional; settings: 336 h; procedure, shortened: as §2
Mycobacterium avium [25] = test: Antimicrobial activity against Mycobacterium avium My 330/88 after 14 days; type: functional; settings: 336 h
Mycobacterium avium [26] = test: Antimicrobial activity against Mycobacterium avium My 330/88 after 21 days; type: functional; settings: 504 h

Compound	MIC (Aspergillus fumigatus [1]) [µM]	MIC (Trichosporon beigelii [2]) [µM]	MIC (Candida tropicalis [3]) [µM]	MIC (Lichtheimia corymbifera [4]) [µM]	CC10 (HeLa) [µg/mL]	CC50 (HeLa) [µg/mL]	GI50 (K562) [µg/mL]	MIC (Candida albicans [5]) [µM]	MIC (Candida albicans [6]) [µM]	MIC (Mycobacterium kansasii [7]) [µM]	MIC (Pichia kudriavzevii [8]) [µM]	MIC (Candida tropicalis [9]) [µM]	MIC (Trichosporon beigelii [10]) [µM]	GI50 (L929) [µg/mL]	MIC (Trichophyton benhamiae [13]) [µM]	MIC (Nakaseomyces glabratus [14]) [µM]	MIC (Pichia kudriavzevii [16]) [µM]	MIC (Lichtheimia corymbifera [17]) [µM]	MIC (Nakaseomyces glabratus [18]) [µM]	MIC (Trichophyton benhamiae [20]) [µM]	other results
Cc1ccc(-n2nnnc2SCc2ccccc2)cc1	250 (≈ 70.6 µg/mL)	> 250	> 250	> 250	4 (≈ 14.2 µM)	19.7 (≈ 69.8 µM)	24.3 (≈ 86.1 µM)	> 250	> 250	250 (≈ 70.6 µg/mL)	> 250	> 250	> 250	12.5 (≈ 44.3 µM)	62.5 (≈ 17.6 µg/mL)	> 250	> 250	> 250	> 250	31.3 (≈ 8.84 µg/mL)	MIC [11]: 32 µM (≈ 9.04 µg/mL); MIC (Mycobacterium kansasii [12]): 16 µM (≈ 4.52 µg/mL); MIC (Mycobacterium kansasii [15]): 32 µM (≈ 9.04 µg/mL); MIC (Mycobacterium kansasii [19]): 16 µM (≈ 4.52 µg/mL); MIC (Aspergillus fumigatus [21]): 62.5 µM (≈ 17.6 µg/mL); MIC (Mycobacterium kansasii [22]): 250 µM (≈ 70.6 µg/mL); MIC [23]: 125 µM (≈ 35.3 µg/mL); MIC (Mycobacterium kansasii [24]): 32 µM (≈ 9.04 µg/mL); MIC (Mycobacterium avium [25]): 62.5 µM (≈ 17.6 µg/mL)
c1ccc(CSc2nnnn2-c2ccccc2)cc1	> 250	> 250	> 250	> 250	8.7 (≈ 32.4 µM)	41.6 (≈ 155 µM)	36.1 (≈ 135 µM)	> 250	> 250	125 (≈ 33.5 µg/mL)	> 250	> 250	> 250	22.5 (≈ 83.8 µM)	62.5 (≈ 16.8 µg/mL)	> 250	> 250	> 250	> 250	31.3 (≈ 8.4 µg/mL)	MIC [11]: 16 µM (≈ 4.29 µg/mL); MIC (Mycobacterium kansasii [12]): 16 µM (≈ 4.29 µg/mL); MIC (Mycobacterium kansasii [15]): 32 µM (≈ 8.59 µg/mL); MIC (Mycobacterium kansasii [19]): 16 µM (≈ 4.29 µg/mL); MIC (Mycobacterium avium [26]): 125 µM (≈ 33.5 µg/mL); MIC (Aspergillus fumigatus [21]): > 250 µM; MIC (Mycobacterium kansasii [22]): 125 µM (≈ 33.5 µg/mL); MIC [23]: 62.5 µM (≈ 16.8 µg/mL); MIC (Mycobacterium kansasii [24]): 32 µM (≈ 8.59 µg/mL); MIC (Mycobacterium avium [25]): 32 µM (≈ 8.59 µg/mL)
C[C@]12CC[C@@H]3c4ccc(OCCCCCCCSc5nnnn5-c5ccc(Cl)c(Cl)c5)cc4CC[C@H]3[C@@H]1CCC2=O	> 250	> 250	> 250	> 250	50 (≈ 81.5 µM)	> 50	> 50	> 250	> 250	> 500	> 250	> 250	> 250	> 50	> 250	> 250	> 250	> 250	> 250	> 250	MIC (Aspergillus fumigatus [21]): 250 µM (≈ 153 µg/mL); MIC (Mycobacterium kansasii [22]): > 500 µM; MIC [23]: > 500 µM; MIC (Mycobacterium kansasii [24]): > 500 µM
